PPC-1+TRAIL kill: compounds killing PPC-1 cancer cells with TRAIL present (potentiator screen, no TRAIL-free arm); PPC-1 cells + TRAIL, ATPLite viability luminescence; cell killing (% activity), % at 4 µM or 5 µM; 0.41% of 220,000 active; AID 1443;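 active = cell killing above 50% in the first pass at 4 µM, then a duplicate retest at 5 µM averaging 50% or more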;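 also: plate controls were cells with TRAIL plus DMSO for no effect and medium-only wells lacking cells for full effect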
FLuc inhib CS: Photinus pyralis luciferase inhibition counter-screen | ATPLite firefly luciferase biochemical luminescence, 10 min | inhibition, % at 10 µM | AID 1006 | P08659 | 1.5% of 200,000 active;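 active = inhibition above about 50% when tested at 10 µM, limit read from the data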
Target sequence (P08659 whole entry, looked up): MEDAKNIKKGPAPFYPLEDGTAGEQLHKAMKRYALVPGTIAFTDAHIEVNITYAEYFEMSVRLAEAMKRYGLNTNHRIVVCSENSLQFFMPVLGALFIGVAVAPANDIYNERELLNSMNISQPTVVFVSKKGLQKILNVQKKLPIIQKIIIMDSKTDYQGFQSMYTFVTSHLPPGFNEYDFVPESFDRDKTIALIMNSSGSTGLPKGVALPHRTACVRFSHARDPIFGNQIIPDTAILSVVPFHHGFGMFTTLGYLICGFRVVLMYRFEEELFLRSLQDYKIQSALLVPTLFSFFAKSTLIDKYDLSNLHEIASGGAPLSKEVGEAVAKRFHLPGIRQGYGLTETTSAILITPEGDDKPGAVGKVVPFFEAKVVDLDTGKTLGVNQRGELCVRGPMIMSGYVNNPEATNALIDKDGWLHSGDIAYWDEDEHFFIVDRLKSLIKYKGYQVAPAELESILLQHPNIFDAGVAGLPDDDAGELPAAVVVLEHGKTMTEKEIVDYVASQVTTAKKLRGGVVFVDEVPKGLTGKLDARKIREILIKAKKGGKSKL
HSP90 refold inh: blocks HSP90-mediated luciferase refolding in reticulocyte lysate. Rabbit reticulocyte lysate, luciferase refolding luminescence, 3 h. 0.91% of 290,000 active. inhibition, % at 5.6 µM;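 active = inhibition above the screen-wide mean plus 3 SD, computed separately per campaign, cut at about 16% in these data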;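 also: 0% = DMSO wells and 100% = 60 µM geldanamycin wells; inhibitors lower the luminescence because luciferase stays unfolded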
C8 TRAIL sens: sensitizes caspase-8 expressing cells to TRAIL; inhibition (viability loss, TRAIL sensitization), % at 10 µM; NB7+C8 cells + TRAIL, ATPlite viability luminescence; 1% of 360,000 active;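 active = compounds causing at least 50% loss of cell viability in the single-dose screen, relative to plate controls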
FLuc stim CS: affects firefly luciferase, flagging false hits in luciferase stimulation screens; P08659; ATPlite luciferase biochemical, luminescence, 10 min; 0 = ATP-free wells, 1 = DMSO control; activation factor at 10 µM; 200,000 tested, under 10 active;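 active = luciferase activation factor, scaled between plate controls, of at least 2 with compound at 10 µM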
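Assay system: Luciferase/luciferin reagent mix; Medium: PBS as buffer for the ATP substrate; Dosing: test compounds dosed from 2 mM stocks in 100% DMSO; Times: 10 min, room temperature; Signal: luminescence from luciferase reaction; Read-out: luciferase activation; Controls: No-ATP low control, compound-free enzyme-plus-ATP high control.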
* hit, by the source's call; . = no result given. The list is not random: actives were taken first. Their share in the collection is about 2%.

SMILES | PPC-1+TRAIL kill | FLuc inhib CS | HSP90 refold inh | C8 TRAIL sens | FLuc stim CS
Cc1ccsc1/C=C/c1ccc2ccccc2n1 | 27 | 39 | 9 | 56* | 0.6
O=C(N/N=C/c1ccc(OCc2ccc(F)cc2)cc1)c1ccccc1 | 19 | -7 | -1 | -25 | 1.1
Clc1cccc(-c2nnc(-c3ccccc3)o2)c1 | 25 | 73* | 4 | 46 | 0.3
COc1cccc(OC)c1C(=O)NCCc1ccccc1 | . | . | . | -21 | .
O=C(COc1ccc2ccccc2c1Br)Nc1ncn[nH]1 | -10 | 21 | 6 | 62* | 0.8
CCOc1ccc(C(=O)N2CCC3(CC2)NCCc2[nH]cnc23)cc1 | . | . | 1 | -1 | .
CN(CC(=O)Nc1ccc(F)cc1)C(=O)c1ccc2ccccc2n1 | . | . | . | 9 | .
COc1cc(OC)cc(C2=Cc3ccc(OC)cc3C(CC(C)=O)N2c2ccc(C#CCCO)cc2)c1 (stereo not drawn) | . | . | . | -5 | .
Cc1cc(C(=O)Nc2ccc3c(c2)OCCO3)c(C)o1 | 27 | 54* | 2 | 22 | 0.5
O=C(COc1ccc2c(c1)CCC2)Nc1ccccn1 | . | . | . | 84* | .
COc1ccc(NC(=O)Nc2cccs2)cc1Cl | -3 | 58* | -3 | 21 | 0.4
CCCCCC(=O)N1C[C@@H](n2cc(COC(=O)c3ccccc3)nn2)[C@H](O)C[C@@H]1c1ccc(Cl)cc1 | . | . | . | 16 | .
CCCNC(=O)C1(C)CCCN(C(=O)c2ccccc2F)C1 (stereo not drawn) | . | . | . | -15 | .
CN(C)CCCN(C(=O)c1nc2ccccc2s1)c1nc2ccc(F)cc2s1 | . | . | . | 2 | .
CC(=O)c1cccc(N(CC(=O)Nc2ccccc2C(=O)N2CCCC2)S(C)(=O)=O)c1 | . | . | 0 | -11 | .
CN1C(=CC=C2C=C(I)C(=O)C(I)=C2)C(C)(C)c2ccccc21 | 50* | . | 3 | 24 | .
O=C(CSc1ncnc2ccccc12)c1ccco1 | 34 | 81* | -5 | -1 | 0.2
COC(=O)C[C@H]1CC[C@H](NC(=O)c2cccc(F)c2)[C@@H](CO)O1 | . | . | . | -6 | .
CC(C)NC(=O)N[C@H]1CC[C@H](CC(=O)NCc2ccc(Oc3ccccc3)cc2)O[C@@H]1CO | . | . | . | -12 | .
CCOC(=O)[C@]12CCCC=C1N(CCC1=CCCCC1)C(=O)[C@H](CC(=O)NCc1ccccc1)C2 | . | . | . | 5 | .
CCOc1ccc(NC(=O)CN(C)C(=O)c2c(-c3ccccc3Cl)noc2C)cc1OCC | . | . | . | 3 | .
O=C(Nc1ccc(Cl)cc1Cl)c1n[nH]c(Cn2cncn2)n1 | 27 | 64* | 2 | 14 | 0.4
Nc1cccc(O)c1 | . | . | . | -11 | .
CNc1ncnc(Sc2nc(N)nc3nc[nH]c23)c1[N+](=O)[O-] | . | . | . | 74* | .
COc1ccc2c(c1)C(=O)/C(=C/C=C/c1ccccc1)CC2 | 0 | 22 | 0 | 1 | 0.8
SMILES | PPC-1+TRAIL kill | FLuc inhib CS | HSP90 refold inh | C8 TRAIL sens | FLuc stim CS
COc1cccc(CNC(=O)[C@@H]2CCCN2C(=O)[C@@H]2CCCN2)c1 | . | . | . | -11 | .
C=CCNC(=O)c1cc(-c2ccc3c(c2)OCO3)on1 | . | . | 15 | 51* | .
COc1cc(-n2nc(C)c3c2OC(N)=C(C#N)C3c2ccccc2)c(Cl)c(Br)c1O (stereo not drawn) | 8 | -4 | 17* | -9 | 1
Nc1nc(SCc2ccccc2)c2[nH]cnc2n1 | . | . | 0 | -7 | .
Cc1ccnc(NC(=O)CCC(=O)c2cccs2)c1 | . | . | . | 79* | .
C/C(=N\NC(=O)c1ccncc1)c1cccc(NC(=O)c2ccc(C(C)(C)C)cc2)c1 | . | . | 7 | 80* | .
Cc1cccc(COc2ccc(/C=N/NC(=O)c3nnn(-c4nonc4N)c3COc3ccc(F)cc3)cc2)c1 | 13 | . | 16* | 19 | .
COc1ccc(Cl)cc1C(=O)O/N=C(\N)c1ccccn1 | . | . | 1 | 14 | .
Cc1ccc2nc(N3C(=O)CNC3=S)sc2c1 | 34 | . | 10 | 32 | .
COc1cccc2c1C(=O)c1c(O)c3c(c(O)c1C2=O)C[C@@](O)(C(=O)CO)C[C@@H]3O[C@H]1C[C@H](N)[C@@H](O)[C@H](C)O1 | . | . | . | 57* | .
CCOc1cc(/C=C\[N+](=O)[O-])ccc1OCC(=O)Nc1ccccc1C | 2 | -4 | 0 | 64* | 1
CCOc1ccc(N2C(N)=NC(N)=NC2(C)C)cc1 | 33 | -17 | 2 | 75* | 1.2
O=c1cc(-c2ccc(O)cc2)oc2ccc3ccccc3c12 | . | . | . | 90* | .
CN=c1scc(C)n1/N=C/c1ccc2c(c1)OCO2 | 34 | 58* | 11 | 61* | 0.4
Cc1ccc(/C=N/Nc2nc3ccccc3[nH]2)s1 | 1 | 72* | 10 | 13 | 0.3
CCN1CCN(Cc2ccc(NC(=O)Nc3cccs3)cc2)CC1 | 7 | 74* | 11 | 32 | 0.3
COC(=O)C1=C(C)N(Cc2ccccc2)C(=O)N[C@H]1c1cccc(C(F)(F)F)c1 | 9 | . | . | -4 | .
O=C(O)c1ccc(COc2ccccc2/C=C2\NC(=O)N(Cc3ccccc3)C2=O)cc1 | 4 | -5 | 1 | -3 | 1
Cc1cc(C(=O)Cn2nc(C(=O)O)c3ccccc3c2=O)c(C)n1C1CC1 | -13 | 11 | 6 | 5 | 0.9
C/C(=N\NC(=O)c1cc(-c2ccco2)nc2ccccc12)c1cccnc1 | 16 | 53* | 0 | 8 | 0.5
O=C(Nc1cccc(Oc2ccc(C(=O)O)c(C(=O)O)c2)c1)c1ccc(-c2ccccc2)cc1 | 25 | . | -7 | 54* | .
C#CCOCCOCCOCCNc1nc(N2CCN(C(=O)[C@H](CCC(=O)O)n3cc(C(N)CC(C)C)nn3)CC2)nc(N2CCN(C(=O)[C@H](CCC(=O)O)n3cc(C(N)CC(C)C)nn3)CC2)n1 (stereo partly drawn) | 0 | -9 | 17* | -8 | 1.1
CCN(CC)CCCNc1ccc(-c2nnc(-c3ccc(OCC(C)C)cc3)o2)cn1 | . | . | 0 | 87* | .
CC(OC(=O)c1cccc(S(=O)(=O)N(C)C)c1)C(=O)NCC(=O)Nc1ccc(F)c(F)c1F (stereo not drawn) | . | . | . | 17 | .
CC(=O)NS(=O)(=O)c1ccc(NC(=O)C(C)NS(=O)(=O)/C=C/c2ccccc2)cc1 (stereo not drawn) | . | . | . | -9 | .
SMILES | PPC-1+TRAIL kill | FLuc inhib CS | HSP90 refold inh | C8 TRAIL sens | FLuc stim CS
COc1c(C)cc(C(O)c2ncc(-c3ccc4ccccc4c3)[nH]2)cc1C (stereo not drawn) | . | . | . | -10 | .
CC1(C(=O)NCc2ccccc2Br)CCN1C(=O)CCc1ccc(Cl)cc1Cl (stereo not drawn) | . | . | . | -3 | .
Brc1ccc(-c2ccc(/C=N/Nc3nc4ccccc4[nH]3)o2)cc1 | 12 | 81* | -1 | 52* | 0.2
Cc1ccc(C(=O)N2CCCC2(C)C(=O)NCC(C)C)cc1F (stereo not drawn) | . | . | . | 1 | .
Cc1cc(C=C2C(=O)c3ccccc3C2=O)c(C)n1-c1ccccc1 | 5 | 90* | 9 | 78* | 0.1
CCc1cc(C(=O)NNC(=S)Nc2cccc(C)c2)cs1 | 13 | 51* | -2 | 14 | 0.5
CCOC(=O)C1(Cc2cccc(F)c2)CCN(CC(O)CO)CC1 (stereo not drawn) | -10 | . | 1 | -13 | .
COc1ccc(-c2nc(-c3cccnc3)no2)cc1 | 24 | . | 8 | 41 | .
O=C(Nc1cccc(-c2ccc(N3CCCCC3)nn2)c1)c1ccco1 | . | . | . | 81* | .
OC(c1ccccc1)(c1ccccc1)c1ccn[nH]1 | . | . | . | 1 | .
